# Calls of active or inactive are those of the source. No cut-off for these calls is given here.
# Columns and labels:
# Rattus norvegicus [1] = organism: Rattus norvegicus; test: Saluretic activity in the rat measured as concentration of Na+ in urine; type: functional
# How it was run: (§1)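 Rats deprived of food 24 h, water ad libitum, dosed 50 mg/kg by stomach tube as suspension in 2% starch, no extra water load. Groups of three in diuresis funnels; urine over first 5 h collected. Na⁺ and K⁺ by flame photometry, Cl⁻ argentometrically; expressed as mequiv/kg.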
# Canis familiaris [2] = test: Saluretic activity in the dog measured as concentration of K+ in urinary excretion (2 animals/dose) at (dose 1.56 mg/Kg, po); type: functional, Canis lupus familiaris, Urine
# How it was run: (§2)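 Male beagles trained to rest on a table and to accept stomach tube and catheter. Food withdrawn 24 h before, tap water ad libitum. Bladder emptied by catheter, then 20 mL/kg tap water by stomach tube. Catheterized hourly up to 8 h with 4 mL/kg water orally each time; first 2 h urine served as control. Oral dosing after second catheterization. Pooled 1–6 h urine; Na⁺/K⁺ by flame photometry, Cl⁻ argentometrically.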
# Canis familiaris [3] = test: Diuretic activity in the dog (2 animals/dose) at (dose 1.56 mg/Kg), when administered perorally; type: functional, Canis lupus familiaris, Urine
# How it was run: (§3)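 Trained male beagles, fasted 24 h with tap water ad libitum. Bladder emptied by catheter, then 20 mL/kg tap water by stomach tube, with 4 mL/kg water at each hourly catheterization up to 8 h. The first 2 h of urine served as control. Oral dosing came after the second catheterization, and 1–6 h urine was pooled. Na⁺ and K⁺ were measured by flame photometry, Cl⁻ argentometrically, in mequiv/kg.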
# [4] = It is the ratio, measured as saluretic activity in the dog as concentration of Na+ in urinary excretion (dose 1.56 mg/Kg, po) to that of K; type: functional, Urine; how it was run: as §3
# Rattus norvegicus [5] = organism: Rattus norvegicus; test: Saluretic activity in the rat measured as concentration of chloride in urine; type: functional; how it was run: as §1
# [6] = It is the ratio, measured as saluretic activity in the dog as concentration of Cl- in urinary excretion (dose 1.56 mg/Kg, po) to that of (Na+)+(K+); type: functional, Urine; how it was run: as §3
# Canis familiaris [7] = test: Saluretic activity in the dog measured as concentration of Na+ in urinary excretion (2 animals/dose) at (dose 1.56 mg/Kg, po); type: functional, Canis lupus familiaris, Urine; how it was run: as §2
# Rattus norvegicus [8] = organism: Rattus norvegicus; test: Saluretic activity in the rat measured as concentration of K+ in urine; type: functional; how it was run: as §1
# Rattus norvegicus [9] = organism: Rattus norvegicus; test: Diuretic activity in the rats, determined by a modified Lipschitz test; type: functional, Urine
# How it was run: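 Modified Lipschitz test: rats deprived of water 24 h, grouped in threes of similar weight in diuresis funnels. Oral dose of 50 mg/kg, suspended in 2% starch solution, by stomach tube.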
# Canis familiaris [10] = test: Saluretic activity in the dog measured as concentration of Cl - in urinary excretion (2 animals/dose) at (dose 1.56 mg/Kg, po); type: functional, Canis lupus familiaris, Urine
# How it was run: (§4)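 Male beagles trained to the procedures, food withdrawn 24 h before, tap water ad libitum. Bladder emptied by catheter, then 20 mL/kg tap water by stomach tube, plus 4 mL/kg orally at each hourly catheterization up to 8 h. The first 2 h of urine served as control. Compound given orally after the second catheterization. Urine from 1–6 h post-dose pooled; Na⁺ and K⁺ by flame photometry, Cl⁻ argentometrically, in mequiv/kg.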
# [11] = It is the ratio, measured as saluretic activity in the dog as concentration of Cl- in urinary excretion (dose 1.56 mg/Kg, po) to that of (Na++K+); type: functional, Urine; how it was run: as §3
# Canis familiaris [12] = test: Saluretic activity in the dog measured as concentration of K+ in urinary excretion (2 animals/dose) at (dose 1.56 mg/Kg, perorally); type: functional, Canis lupus familiaris, Urine; how it was run: as §4
# Canis familiaris [13] = test: Salidiuretic activity on the basis of the 1.56 mg/Kg perorally dog assay; compound was found to be active; type: functional, organism-based; details: Canis lupus familiaris; Urine
# [14] = It is the ratio, measured as saluretic activity in the dog as concentration of Na+ in urinary excretion (dose 1.56 mg/Kg, perorally) to that of K; type: functional, Urine; how it was run: as §3
# Canis familiaris [15] = test: Saluretic activity in the dog measured as concentration of Cl - in urinary excretion (2 animals/dose) at (dose 1.56 mg/Kg, perorally); type: functional, Canis lupus familiaris, Urine; how it was run: as §4
# Canis familiaris [16] = test: Saluretic activity in the dog measured as concentration of Na+ in urinary excretion (2 animals/dose) at (dose 1.56 mg/Kg, perorally); type: functional, Canis lupus familiaris, Urine; how it was run: as §2
# [17] = It is the ratio, measured as saluretic activity in the dog as concentration of Cl- in urinary excretion (dose 1.56 mg/Kg, perorally) to that of (Na+)+(K+); type: functional, Urine; how it was run: as §3
# Rattus norvegicus [18] = test: Salidiuretic activity on the basis of the 50 mg/kg perorally rat assay; NA means inactive; details: Urine
# Rattus norvegicus [19] = test: Salidiuretic activity on the basis of the 50 mg/kg po rat assay; compound was found to be active; type: functional, organism-based; design: dose 50 mg/kg; details: Urine
# Canis familiaris [20] = test: Salidiuretic activity on the basis of the 1.56 mg/Kg po dog assay; compound was found to be active; type: functional, organism-based; details: Canis lupus familiaris; Urine
# Canis familiaris [21] = test: Salidiuretic activity on the basis of the 1.56 mg/Kg po dog assay; compound was moderately active; type: functional, organism-based; details: Canis lupus familiaris; Urine
# Rattus norvegicus [22] = test: Salidiuretic activity on the basis of the 50 mg/kg po rat assay; compound was active; type: functional, organism-based; design: dose 50 mg/kg; details: Urine
# Rattus norvegicus [23] = test: Salidiuretic activity on the basis of the 50 mg/kg perorally rat assay; compound was found to be highly active; type: functional, organism-based; design: dose 50 mg/kg; details: Urine
# Canis familiaris [24] = test: Salidiuretic activity on the basis of the 1.56 mg/Kg perorally dog assay; compound was found to be highly active; type: functional, organism-based; details: Canis lupus familiaris; Urine
Compound,Saluretic activity (Rattus norvegicus [1]),Diuretic activity (Canis familiaris [3]),Saluretic activity (Rattus norvegicus [5]),Saluretic activity (Rattus norvegicus [8]),Diuretic activity (Rattus norvegicus [9]),other results
NS(=O)(=O)c1cc(S(=O)(=O)[O-])c(NCc2ccco2)cc1SC1CCCCC1.[K+],1.4 m equiv 5hr-1 kg-1,32.6 ml kg-1 6hr-1,1.9 m equiv 5hr-1 kg-1,0.5 m equiv 5hr-1 kg-1,0.8 mL/kg,Saldiuretic activity (Canis familiaris [2]): 0.07 m equiv 6hr-1 kg-1; Ratio [4]: 3.9; Ratio [6]: 0.95; Saluretic activity (Canis familiaris [7]): 0.27 m equiv 6hr-1 kg-1; Saldiuretic activity (Canis familiaris [10]): 0.32 m equiv 6hr-1 kg-1
CCCCS(=O)(=O)c1cc(NCc2ccco2)c(S(=O)(=O)[O-])cc1S(N)(=O)=O.[Na+],7.3 m equiv 5hr-1 kg-1,65.5 ml kg-1 6hr-1,8.7 m equiv 5hr-1 kg-1,2.2 m equiv 5hr-1 kg-1,3.8 mL/kg,Saldiuretic activity (Canis familiaris [2]): 0.97 m equiv 6hr-1 kg-1; Ratio [4]: 5; Saluretic activity (Canis familiaris [7]): 4.92 m equiv 6hr-1 kg-1; Ratio [11]: 1; Saldiuretic activity (Canis familiaris [10]): 5.78 m equiv 6hr-1 kg-1
NS(=O)(=O)c1cc(S(=O)(=O)[O-])c(NCCc2ccco2)cc1Oc1ccccc1.[K+],0.6 m equiv 5hr-1 kg-1,35.2 ml kg-1 6hr-1,0.9 m equiv 5hr-1 kg-1,0.7 m equiv 5hr-1 kg-1,1.2 mL/kg,Saluretic activity (Canis familiaris [12]): 0.21 m equiv 6hr-1 kg-1; Saldiuretic activity (Canis familiaris [13]): Active; Ratio [14]: 4.2; Saldiuretic activity (Canis familiaris [15]): 1.18 m equiv 6hr-1 kg-1; Saluretic activity (Canis familiaris [16]): 0.89 m equiv 6hr-1 kg-1; Ratio [17]: 1.1; Diuretic activity (Rattus norvegicus [18]): inactive
CN(c1ccccc1)c1cc(NCCc2ccco2)c(S(=O)(=O)[O-])cc1S(N)(=O)=O.[K+],2.2 m equiv 5hr-1 kg-1,59.9 ml kg-1 6hr-1,3.2 m equiv 5hr-1 kg-1,2 m equiv 5hr-1 kg-1,1.2 mL/kg,Saluretic activity (Canis familiaris [2]): 1.08 m equiv 6hr-1 kg-1; Ratio [4]: 4.3; Ratio [6]: 1; Saluretic activity (Canis familiaris [7]): 4.7 m equiv 6hr-1 kg-1; Saldiuretic activity (Canis familiaris [10]): 5.81 m equiv 6hr-1 kg-1
N.NS(=O)(=O)c1cc(S(=O)(=O)O)c(NCc2ccccc2)cc1Oc1ccccc1,4.9 m equiv 5hr-1 kg-1,48 ml kg-1 6hr-1,6.9 m equiv 5hr-1 kg-1,2.2 m equiv 5hr-1 kg-1,3 mL/kg,Saluretic activity (Canis familiaris [12]): 0.53 m equiv 6hr-1 kg-1; Ratio [14]: 5.9; Saldiuretic activity (Canis familiaris [15]): 3.91 m equiv 6hr-1 kg-1; Saluretic activity (Canis familiaris [16]): 3.12 m equiv 6hr-1 kg-1; Saldiuretic activity (Rattus norvegicus [19]): Active; Ratio [17]: 1.1; Saldiuretic activity (Canis familiaris [20]): Active
NS(=O)(=O)c1cc(S(=O)(=O)[O-])c(NCc2ccccc2)cc1S(=O)(=O)C1CCCCC1.[Na+],2 m equiv 5hr-1 kg-1,51 ml kg-1 6hr-1,1.8 m equiv 5hr-1 kg-1,1.7 m equiv 5hr-1 kg-1,0.5 mL/kg,Saluretic activity (Canis familiaris [2]): 0.56 m equiv 6hr-1 kg-1; Ratio [4]: 5.8; Ratio [6]: 1.05; Saldiuretic activity (Canis familiaris [21]): Weak activity; Saldiuretic activity (Rattus norvegicus [22]): Active; Saluretic activity (Canis familiaris [7]): 3.23 m equiv 6hr-1 kg-1; Saldiuretic activity (Canis familiaris [10]): 3.94 m equiv 6hr-1 kg-1
CCCCSc1cc(NCc2ccco2)c(S(=O)(=O)[O-])cc1S(N)(=O)=O.[K+],3.6 m equiv 5hr-1 kg-1,32.8 ml kg-1 6hr-1,3.6 m equiv 5hr-1 kg-1,2.2 m equiv 5hr-1 kg-1,2.5 mL/kg,Saldiuretic activity (Canis familiaris [2]): 0.35 m equiv 6hr-1 kg-1; Ratio [4]: 3; Ratio [6]: 1; Saluretic activity (Canis familiaris [7]): 1.06 m equiv 6hr-1 kg-1; Saldiuretic activity (Canis familiaris [10]): 1.43 m equiv 6hr-1 kg-1
NS(=O)(=O)c1cc(S(=O)(=O)[O-])c(NCc2ccncc2)cc1Cl.[Na+],0.1 m equiv 5hr-1 kg-1,–,0.1 m equiv 5hr-1 kg-1,0.4 m equiv 5hr-1 kg-1,0.2 mL/kg,–
NS(=O)(=O)c1cc(S(=O)(=O)[O-])c(NCc2ccco2)cc1Nc1ccccc1Cl.[Na+],0.3 m equiv 5hr-1 kg-1,–,0.6 m equiv 5hr-1 kg-1,0.8 m equiv 5hr-1 kg-1,1.1 mL/kg,–
CC(C)(C)S(=O)(=O)c1cc(NCc2ccco2)c(S(=O)(=O)[O-])cc1S(N)(=O)=O.[K+],3.3 m equiv 5hr-1 kg-1,–,4.3 m equiv 5hr-1 kg-1,1.8 m equiv 5hr-1 kg-1,2.5 mL/kg,–
NS(=O)(=O)c1cc(S(=O)(=O)[O-])c(NCc2ccc3c(c2)OCO3)cc1Cl.[Na+],0.4 m equiv 5hr-1 kg-1,–,0.3 m equiv 5hr-1 kg-1,0.3 m equiv 5hr-1 kg-1,0.4 mL/kg,–
NS(=O)(=O)c1cc(S(=O)(=O)[O-])c(NCc2ccco2)cc1S(=O)(=O)C1CCCCCC1.[Na+],8.9 m equiv 5hr-1 kg-1,–,9.9 m equiv 5hr-1 kg-1,2.8 m equiv 5hr-1 kg-1,4 mL/kg,–
CN(c1cc(NCc2ccco2)c(S(=O)(=O)[O-])cc1S(N)(=O)=O)C1CCCCC1.[K+],0.4 m equiv 5hr-1 kg-1,–,0.6 m equiv 5hr-1 kg-1,1 m equiv 5hr-1 kg-1,0.8 mL/kg,–
NS(=O)(=O)c1cc(S(=O)(=O)O)c(NCc2ccco2)cc1Oc1ccccc1,–,–,–,–,–,Saldiuretic activity (Rattus norvegicus [23]): Active; Saldiuretic activity (Canis familiaris [24]): Active
Cc1cccc(Nc2cc(NCc3ccco3)c(S(=O)(=O)[O-])cc2S(N)(=O)=O)c1.[Na+],0.6 m equiv 5hr-1 kg-1,–,0.9 m equiv 5hr-1 kg-1,1.5 m equiv 5hr-1 kg-1,0.8 mL/kg,–
Cc1ccc(Oc2cc(NCc3ccco3)c(S(=O)(=O)[O-])cc2S(N)(=O)=O)cc1C.[K+],2.2 m equiv 5hr-1 kg-1,–,3.7 m equiv 5hr-1 kg-1,1.4 m equiv 5hr-1 kg-1,1.3 mL/kg,–
Nc1cc(Oc2ccccc2)c(S(N)(=O)=O)cc1S(=O)(=O)[O-].[K+],0.5 m equiv 5hr-1 kg-1,–,0.7 m equiv 5hr-1 kg-1,1.3 m equiv 5hr-1 kg-1,1 mL/kg,–
C1CCC(NC2CCCCC2)CC1.NS(=O)(=O)c1cc(S(=O)(=O)O)c(NCc2ccco2)cc1Oc1ccccc1,0.7 m equiv 5hr-1 kg-1,–,0.8 m equiv 5hr-1 kg-1,1 m equiv 5hr-1 kg-1,0.9 mL/kg,–
CCCCCCS(=O)(=O)c1cc(NCc2ccco2)c(S(=O)(=O)[O-])cc1S(N)(=O)=O.[Na+],1.1 m equiv 5hr-1 kg-1,–,1.2 m equiv 5hr-1 kg-1,1.9 m equiv 5hr-1 kg-1,0.7 mL/kg,–
